Results taken from ChEMBL document CHEMBL4017522, “Stilbene Boronic Acids Form a Covalent Bond with Human Transthyretin and Inhibit Its Aggregation” (J Med Chem, 2017).
Active and inactive are the calls of the source. No cut-off for these calls is given here.

Tests used:
[1] = system: Transthyretin (Homo sapiens), P02766 [V50M]; experiment: Inhibition of human TTR V30M mutant expressed in Escherichia coli BL-21 assessed as fibril formation at 7.2 uM incubated for 30 mins measured after 96 hrs by light scattering method relative to control; set-up: scale not given: the % may be the effect or the level left
[2] = system: Transthyretin (Homo sapiens), P02766 [V50M]; experiment: Inhibition of human TTR V30M mutant expressed in Escherichia coli BL-21 assessed as fibril formation at 14.4 uM incubated for 30 mins measured after 96 hrs by light scattering method relative to control; set-up: scale not given: the % may be the effect or the level left
Transthyretin [3] = biological target: T1, Transthyretin (Homo sapiens, UniProt P02766); experiment: Inhibition of human wild type TTR expressed in Escherichia coli BL-21 assessed as fibril formation at 7.2 uM incubated for 30 mins measured after 96 hrs by light scattering method relative to control; set-up: scale not given: the % may be the effect or the level left
Method in brief: (§1)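 Ligand (7.2 or 14.4 μM) preincubated 30 min with TTR tetramers (7.2 μM, wild-type or V30M), then diluted twofold into 50 mM sodium acetate, pH 4.4, 100 mM KCl. Turbidity read as A400 at 0 and 96 h, four replicates; percent fibril formation = ligand-well A400 gain over DMF vehicle-well gain ×100, standard deviations propagated.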

Transthyretin [4] = biological target: T1, Transthyretin; experiment: Reversible binding affinity to human wild type TTR expressed in Escherichia coli BL-21 at 360 uM by mass spectrometry
Transthyretin [5] = biological target: T1, Transthyretin; experiment: Competitive binding affinity to human wild type TTR expressed in Escherichia coli BL-21 assessed as equilibrium dissociation constant of second site in presence of ANS by spectrofluorometer
Transthyretin [6] = biological target: T1, Transthyretin; experiment: Inhibition human wild type TTR expressed in Escherichia coli BL-21 assessed as fibril formation at 14.4 uM incubated for 30 mins after 96 hrs by light scattering method relative to control; set-up: scale not given: the % may be the effect or the level left; method in brief: as §1

| Structure (SMILES) | Activity [1] [%] | Activity [2] [%] | Activity (Transthyretin [3]) [%] | Activity (Transthyretin [4]) | Kd (Transthyretin [5]) [nM] | Activity (Transthyretin [6]) [%] |
| --- | --- | --- | --- | --- | --- | --- |
| OB(O)c1ccc(/C=C/c2ccc(B(O)O)cc2Cl)c(Cl)c1 | 32 | 8 | 20 | Active | 470 | 3 |
| O=C(O)c1cccc(/C=C/c2ccc(B(O)O)cc2Cl)c1 | 32 | 10 | 16 |  | 450 | 4 |
| O=C(O)c1cccc(/C=C/c2ccc(O)cc2Cl)c1 | 41 | 9 | 21 |  | 470 | 3 |
| OB(O)c1cccc(/C=C/c2ccc(B(O)O)cc2Cl)c1 | 54 | 16 | 26 |  |  | 10 |
| OB(O)c1ccc(/C=C/c2cc(O)cc(O)c2)c(Cl)c1 | 36 | 12 | 19 |  | 440 | 4 |
| O=C(O)c1cccc(/C=C/c2ccc(O)cc2)c1 | 112 | 120 | 75 |  | 1800 | 77 |
| O=C(O)c1ccc2nc(-c3cc(Cl)cc(Cl)c3)oc2c1 | 5 | 8 | 22 |  |  | 0 |
| Oc1ccc(/C=C/c2ccc(O)cc2Cl)c(Cl)c1 | 62 | 27 | 30 |  | 820 | 12 |

Continued, values first:

| Activity [1] [%] | Activity [2] [%] | Activity (Transthyretin [3]) [%] | Activity (Transthyretin [4]) | Kd (Transthyretin [5]) [nM] | Activity (Transthyretin [6]) [%] | Structure (SMILES) |
| --- | --- | --- | --- | --- | --- | --- |
| 48 | 28 | 21 |  | 990 | 11 | O=C(O)c1cccc(/C=C/c2ccc(B(O)O)cc2)c1 |
| 48 | 23 | 21 |  | 470 | 9 | OB(O)c1ccc(/C=C/c2cc(O)cc(O)c2)cc1 |
| 44 | 14 | 22 |  | 730 | 7 | Oc1cc(O)cc(/C=C/c2ccc(O)cc2Cl)c1 |
|  |  | 28 |  | 470 | 9 | Oc1ccc(/C=C/c2cc(O)cc(O)c2)cc1 [RESVERATROL] |
